MT stabilize HCS – microtubule stabilizers in HeLa cells, primary screen, imaging, high-content imaging; HeLa tubulin immunostaining HCS, 24 h; share of cells brighter than vehicle mean+2SD; % tubulin-high responders, % at 10 µM; 200,000 tested, 0.83% active;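 active = plate Z-score above 3 for both tubulin-high and condensed-nucleus cell shares, with cell loss under 80%, at 10 µM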;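 note: anti alpha tubulin signal scored within the nucleus-defined area of each cell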
HSV augment – enhancers of HSV replication in host cells, fold increase, host cell viability; HSV replication augmentation in cells; maximum fold increase; 220,000 tested, 0.005% active; AID 1956, 2009; in the data active = maximum fold increase above about 1.5; tested in PC3 cells
Dynein cargo inh – inhibitors of GR-EGFP nuclear translocation, primary screen, dynein cargo transport inhibitor project, imaging, high-content, 3617.4 mouse cells. test concentration mostly 20 µM; stimulated with dexamethasone, 1 µM; active compounds read low. z-score, hits read low. 220,000 tested, 0.47% active;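 active = plate z-score of nuclear minus cytoplasmic receptor signal below a set negative limit, without overly bright fluorescence or cell loss, cut at about -3.5 in these data, passing the limit was not always enough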;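 note: z-score of nuclear minus cytoplasmic ring GR-EGFP intensity difference per well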
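Buffer or medium: Induction medium lacking tetracycline, stripped serum | Also added: Dexamethasone agonist, 1.0 µM final, for 30 min | Timing: 48 h induction, 1 h compound, 30 min dex at 37 °C | Detection: Formaldehyde fixation, Hoechst nuclear stain, 10x automated fluorescence imaging | Measure: Nuclear versus cytoplasmic GR-EGFP signal, averaged per well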
L major viab – Leishmania major promastigote growth inhibition, primary screen. Leishmania major promastigotes, resazurin fluorescence viability. inhibition, % at 10 µM. 200,000 tested, 9% active. AID 1063, 2008; in the data active = inhibition above about 50%;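 note: promastigotes grown with compound for 44 hours at 28 °C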
bCat nuc transl – modulators of beta-catenin nuclear translocation, primary screen, imaging, HeLa cells, immunofluorescence, high-content | 190,000 tested, 0.3% active | AID 1665, 2009 | nuclear translocation activity, % at 5 µM;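 active = nuclear translocation activity above 50% at 5 µM, with a well cell count of 50 or more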;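 note: per-cell ratio of nuclear to cytoplasmic median beta-catenin stain intensity; plate controls were DMSO negative control for no effect and GSK-3 inhibitor IX positive control for full effect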
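System: HeLa cells, endogenous beta-catenin; compound dosing: 5 µM primary single dose, 0.1% DMSO, 0.02–20 µM confirmation series; incubation: 24 h compound exposure at 37°C, 5% CO2; signal: beta-catenin immunofluorescence imaging with DAPI; evaluation: % activation, nuclear-to-cytoplasmic median beta-catenin signal ratio per cell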
An asterisk follows results filed as active; i = inactive; . = no result given. Only some compounds are listed: those with a hit (about 8.9% of all), similar ones and a draw of the others.

SMILES	MT stabilize HCS	HSV augment	Dynein cargo inh	L major viab	bCat nuc transl
COc1ccc(-c2nnc(Nc3nc4c(OC)cccc4s3)o2)c(OC)c1	10	i	0.72	94*	11
O=c1cc(O)c(-c2ccc(Cl)cc2)c(Cl)[nH]1	.	i	3.7	.	1
CC(C)(C)c1ccc(C(=O)CCCSC2=C(C#N)C(c3ccco3)C3=C(CCCC3=O)N2)cc1 (stereo unspecified)	8	.	0.29	30	6
O=C1Cc2ccccc2Sc2cc(OCCCN3CCCCC3)ccc21	2	i	0.42	100*	-4
O=C(Nc1ccccc1-c1ccccc1)NC1CC2CCCC(C1)N2Cc1ccc(F)cc1 (stereo unspecified)	3	i	0.29	69*	0
COc1ccc(Nc2nnc(SCC(=O)/C=C3/N(C)c4ccccc4C3(C)C)s2)cc1	1	i	0.064	96*	.
COCCn1c(SCC(=O)Nc2cc(C)on2)nc2ccccc21	0	i	-1	4	-1
O=C(COc1ccc(Cl)cc1)NCCN1CCCCC1	3	i	0.19	24	1
Cc1ccc(S(=O)(=O)NC2=C(N3CCN(Cc4ccccc4)CC3)C(=O)c3ccccc3C2=O)cc1	1	.	0.28	97*	-3
O=C1Nc2ccc(Br)cc2/C1=C/C1CC=CCC1 (stereo unspecified)	2	i	-1.9	99*	.
CCOC(=O)c1c(C)n(C)c2ccc(OCC(O)CNC(CC)CO)cc12 (stereo unspecified)	4	i	-0.28	6	-5
Cc1ccc(N=N/C(=C\O)C(=O)c2ccc(Cl)cc2)cc1	2	.	0.65	91*	-1
O=C(COC(=O)C(O)C(O)C(=O)OCC(=O)c1ccc(C(F)(F)F)cc1)c1ccc(C(F)(F)F)cc1 (stereo unspecified)	.	i	-0.92	.	0
CC(C)n1cnc2cc(NCc3ccccc3O)ccc21	.	i	1.7	.	-1
CSC1=NCCN1C(=O)c1ccc2c(c1)OCO2	3	i	-0.98	2	-1
COC(=O)C1(C(F)(F)F)N=C2Sc3ccccc3N2C(N2CCOCC2)=N1 (stereo unspecified)	5	i	-0.22	-6	-2
CCn1c(SCC(=O)Nc2ccc3c(c2)OCCO3)nnc1-c1c[nH]c2ccccc12	2	i	0.067	60*	-2
COc1ccccc1/C=C/C(=O)c1c2c(c(C)[nH]c1=O)CCCC2	12	i	-2.5	77*	2
CC1(C)CC(=O)C2=C(C1)NC(Nc1nc3ccccc3o1)=NC21CCCCC1	3	i	-0.21	59*	-3
Oc1ccc(C(=S)N2CCCCCC2)cc1	4	i	1.4	-3	-3
CCCC(=O)Nc1ccc(C(=O)N/N=C2\CC(=O)CC(C)(C)C2)cc1	3	i	-1.1	-6	3
CCn1c(SCC(=O)c2cc(C)n(-c3ccc(C(=O)OC)cc3)c2C)nnc1-c1cccnc1	1	i	-0.83	71*	-5
O=c1[nH]c(SCc2cccc(Cl)c2)nc2c1CCCC2	1	i	0.021	-10	-2
Cc1sc(NC(=O)CCC(=O)O)c(C(N)=O)c1-c1ccccc1	2	i	0.34	20	-2
COC(=O)c1cccc(NC(=O)c2nn(C)c(=O)c3ccccc23)c1	3	i	-0.65	4	-1
SMILES	MT stabilize HCS	HSV augment	Dynein cargo inh	L major viab	bCat nuc transl
O=C(CSc1c2c(nc3cc(Cl)ccc13)CCCC2)NCCN1CCOCC1	2	i	-1.1	59*	10
COc1ccc(/C=N/Nc2ccccc2)cc1Cn1nc(C)c([N+](=O)[O-])c1C	2	i	0.25	77*	-9
O=[N+]([O-])c1ccc2c(c1)S(=O)c1ccccc1-2 (stereo unspecified)	.	i	0.37	.	0
CC1(C)CC(N2CCN(c3ccccc3)CC2)=CC(=[N+]2CCCC2)C1	5	i	2.2	99*	0
S=C(Nc1cccc2ccccc12)NN1CCOCC1	2	i	-0.88	-2	0
CC/C(=C\C(=O)c1ccncc1)Nc1ccc(O)cc1	1	i	-0.44	-2	.
Clc1ccc(-n2ncc3c(NCCN4CCOCC4)ncnc32)cc1	3	i	0.38	86*	.
COc1ccc(C(=O)c2ccc(OC)c(N)c2)cc1N	34*	i	1.1	5	.
c1ccc(-c2noc(C34CC5CC(CC(C5)C3)C4)n2)cc1	1	i	-1	-1	-1
Nc1nc(CN2CCCCC2)cs1	2	i	0.097	-4	1
Oc1ccc(/C=N/Nc2ccnc3cc(Cl)ccc23)c(O)c1	.	i	-0.11	.	-1
CCOC(=O)c1cc(C)n(CCCN2CCOCC2)c1C	1	i	3.8	90*	0
Cc1ccc(OC(C)C(=O)Nc2ccc(C)c(S(=O)(=O)Nc3ccc(C)cc3C)c2)cc1 (stereo unspecified)	3	i	-1.4	67*	-1
O=C(O)C(c1ccccc1)C1(O)CCCC1 (stereo unspecified)	1	i	0.4	-3	-6
O=C1C2C(c3ccccc3)C=CC(c3ccccc3)C2C(=O)N1CCCO (stereo unspecified)	2	i	1.6	0	-4
CC(C)CC(c1nnnn1CC1CCCO1)N1CCN(c2nc3ccccc3s2)CC1 (stereo unspecified)	3	i	-1.2	91*	-1
C=CCNc1ncnc2c1[nH]c1ccccc12	5	i	-0.57	67*	0
Cc1ccc(CNS(=O)(=O)c2ccc3c(c2)n(C)c(=O)c(=O)n3C)cc1	3	i	-0.1	99*	-5
CCN(CC)c1ccc(/C=N/NC(=O)c2ccco2)c(O)c1	.	i	0.66	.	0
COC(=O)C1=C(C)N(c2ccccc2)/C(=C/c2ccco2)C1=O	.	i	0.67	.	0
CCCNC(=O)c1cccc(Cn2nc(C)c(Br)c2C)c1	2	i	-0.48	6	0
Cc1ccc(OCCN(C)C)c([N+](=O)[O-])c1	4	i	-0.36	-2	3
